# In ChEMBL document CHEMBL3351828, “Design and optimization of highly-selective fungal CYP51 inhibitors” (Bioorg Med Chem Lett, 2014):
# Assays:
# Candida albicans [1] = assay: Antifungal activity against Candida albicans by broth macrodilution method; type: functional
# Method in brief: (§1)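 MIC against standard ATCC isolates determined under CLSI guidelines, M27-A3 for yeasts. […] Units μg/mL.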
# Cytochrome P450 3A4 = Cytochrome P450 3A4 (Homo sapiens, UniProt P08684); assay: Inhibition of CYP3A4 in human hepatocytes using testosterone as substrate by HPLC/MS/MS method; type: ADME, cell-based, Hepatocyte
# Candida albicans [2] = assay: Antifungal activity against Candida albicans R303 infected in CD-1 mouse assessed as reduction of kidney fungal burden at 50 mg/kg, po administered 2 hrs post infection on day 1 measured on day 2 relative to vehicle-treated control; type: functional
# Method in brief: (§2)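 Female CD-1 mice (7 weeks, 18-25 g) made neutropenic with IP cyclophosphamide (150 mg/kg) on days 4 and 1 before tail-vein inoculation with C. albicans R303. Single oral dose given 2 h after infection on day 1. Kidneys harvested day 2 and homogenized in PBS. CFU/kidney counted on SDA plates from serial dilutions. Percent reduction taken versus vehicle-treated controls. Fluconazole used as positive control.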
# Candida albicans [3] = assay: Antifungal activity against Candida albicans R303 infected in CD-1 mouse assessed as reduction of kidney fungal burden at 20 mg/kg, po administered 2 hrs post infection on day 1 measured on day 2 relative to vehicle-treated control; type: functional; method in brief: as §2
# Trichophyton rubrum = assay: Antifungal activity against Trichophyton rubrum by broth macrodilution method; type: functional; method in brief: as §1
# [4] = Selectivity index, ratio of IC50 for human hepatocytes CYP3A4 to MIC for Trichophyton rubrum; design: species or system Hepatocyte
# Method in brief: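 CYP3A4 IC50 measured in pooled human hepatocyte microsomes with 150 μM testosterone as substrate, a concentration equal to the Km determined in the same lab. […] Selectivity index calculated as CYP3A4 IC50 (μM) divided by T. rubrum MIC (μg/mL).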
# Cytochrome P450 2C9 = Cytochrome P450 2C9 (Homo sapiens, UniProt P11712); assay: Inhibition of CYP2C9 (unknown origin); type: ADME
# Cytochrome P450 2C19 = Cytochrome P450 2C19 (Homo sapiens, UniProt P33261); assay: Inhibition of CYP2C19 (unknown origin); type: ADME
# Candida albicans [5] = assay: Antifungal activity against Candida albicans infected in mouse candidiasis model assessed as reduction of kidney fungal burden at 10 mg/kg, po; type: functional; design: scale not given: the % may be the effect or the level left
# [6] = Selectivity for yeast CYP51 over human CYP51
# [7] = Half life in po dosed human; type: ADME, organism-based; settings: in vivo
# [8] = tested on: Trichophyton mentagrophytes; assay: Antifungal activity against Trichophyton mentagrophytes infected in guinea pig dermatophytosis model assessed as mycological efficacy at 10 mg/kg, po administered for 9 days; type: functional
# [9] = biological target: Lanosterol 14-alpha demethylase (Candida albicans (strain SC5314 / ATCC MYA-2876) (Yeast), UniProt P10613); assay: Binding affinity to Candida albicans CYP51
# [10] = Metabolic stability in human liver microsomes after 2 hrs; type: ADME; settings: read-out: Stability
# Candida albicans [11] = assay: Antifungal activity against Candida albicans R303 infected in CD-1 mouse assessed as reduction of kidney fungal burden at 10 mg/kg, po administered 2 hrs post infection on day 1 measured on day 2 relative to vehicle-treated control; type: functional
# Method in brief: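 Female CD-1 mice (7 weeks, 18-25 g) made neutropenic with IP cyclophosphamide 150 mg/kg at 4 and 1 days before tail-vein inoculation with C. albicans R303. Single oral dose 2 h post-infection on day 1. Kidneys harvested day 2, homogenized in PBS, serially diluted and plated on SDA for CFU/kidney. Read-out: percent reduction in kidney fungal burden versus vehicle-treated controls.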
# Chain of Cytochrome P450 3A4 (P08684 whole entry): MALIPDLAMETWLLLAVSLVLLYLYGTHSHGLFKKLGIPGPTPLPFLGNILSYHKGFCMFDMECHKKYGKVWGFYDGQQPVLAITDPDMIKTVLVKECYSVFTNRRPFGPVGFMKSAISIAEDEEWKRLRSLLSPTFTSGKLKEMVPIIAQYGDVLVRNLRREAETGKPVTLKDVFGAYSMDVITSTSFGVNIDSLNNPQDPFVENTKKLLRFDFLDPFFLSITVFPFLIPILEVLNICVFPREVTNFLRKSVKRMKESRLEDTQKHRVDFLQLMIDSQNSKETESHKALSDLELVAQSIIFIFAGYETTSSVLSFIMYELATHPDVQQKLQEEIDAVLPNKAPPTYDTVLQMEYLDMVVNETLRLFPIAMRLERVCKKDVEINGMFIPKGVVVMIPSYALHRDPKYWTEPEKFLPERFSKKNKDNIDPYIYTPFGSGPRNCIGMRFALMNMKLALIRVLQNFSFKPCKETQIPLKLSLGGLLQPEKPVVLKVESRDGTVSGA
# Chain of Cytochrome P450 2C19 (P33261 whole entry): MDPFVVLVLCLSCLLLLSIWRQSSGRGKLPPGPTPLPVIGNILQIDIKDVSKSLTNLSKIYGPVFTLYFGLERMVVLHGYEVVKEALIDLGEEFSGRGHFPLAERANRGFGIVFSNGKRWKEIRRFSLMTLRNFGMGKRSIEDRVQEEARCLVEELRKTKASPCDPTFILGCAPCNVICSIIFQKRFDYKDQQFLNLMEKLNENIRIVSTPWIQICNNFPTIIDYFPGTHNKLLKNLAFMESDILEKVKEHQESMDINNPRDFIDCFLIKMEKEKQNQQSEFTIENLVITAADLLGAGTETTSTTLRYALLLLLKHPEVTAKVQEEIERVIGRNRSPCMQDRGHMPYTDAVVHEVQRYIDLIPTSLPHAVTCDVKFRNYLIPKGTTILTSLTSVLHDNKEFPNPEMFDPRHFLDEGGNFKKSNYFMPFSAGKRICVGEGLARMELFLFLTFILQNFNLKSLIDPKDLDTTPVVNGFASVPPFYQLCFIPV
# Chain of Lanosterol 14-alpha demethylase (P10613 whole entry): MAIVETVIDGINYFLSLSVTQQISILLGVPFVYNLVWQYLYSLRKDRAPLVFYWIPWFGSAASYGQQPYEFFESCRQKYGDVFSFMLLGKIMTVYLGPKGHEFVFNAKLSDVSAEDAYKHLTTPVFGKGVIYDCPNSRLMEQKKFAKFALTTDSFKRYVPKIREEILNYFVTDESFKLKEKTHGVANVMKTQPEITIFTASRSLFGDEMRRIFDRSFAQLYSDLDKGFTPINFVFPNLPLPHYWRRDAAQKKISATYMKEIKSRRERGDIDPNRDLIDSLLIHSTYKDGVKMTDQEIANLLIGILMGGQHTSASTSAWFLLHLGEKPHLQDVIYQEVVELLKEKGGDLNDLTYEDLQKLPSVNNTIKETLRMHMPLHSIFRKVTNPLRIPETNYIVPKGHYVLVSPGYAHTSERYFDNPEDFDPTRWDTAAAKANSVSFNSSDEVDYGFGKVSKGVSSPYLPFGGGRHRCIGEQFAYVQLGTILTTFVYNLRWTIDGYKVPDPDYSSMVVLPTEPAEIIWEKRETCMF
# Chain of Cytochrome P450 2C9 (P11712 whole entry): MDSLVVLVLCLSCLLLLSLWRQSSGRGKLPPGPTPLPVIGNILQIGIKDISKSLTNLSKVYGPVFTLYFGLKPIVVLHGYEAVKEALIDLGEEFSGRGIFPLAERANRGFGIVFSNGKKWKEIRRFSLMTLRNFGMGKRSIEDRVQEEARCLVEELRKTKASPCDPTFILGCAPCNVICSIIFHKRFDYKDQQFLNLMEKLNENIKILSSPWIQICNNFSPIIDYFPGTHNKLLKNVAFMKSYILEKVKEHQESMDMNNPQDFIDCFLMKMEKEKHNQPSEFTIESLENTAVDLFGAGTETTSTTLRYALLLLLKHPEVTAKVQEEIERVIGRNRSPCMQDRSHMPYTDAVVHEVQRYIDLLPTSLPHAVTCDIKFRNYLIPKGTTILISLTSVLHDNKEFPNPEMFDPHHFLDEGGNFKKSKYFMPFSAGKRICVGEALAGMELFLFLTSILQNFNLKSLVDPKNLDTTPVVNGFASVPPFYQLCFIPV
Compound,MIC50 (Candida albicans [1]) [µg/mL],IC50 (Cytochrome P450 3A4) [µM],also measured
OC(Cn1cnnn1)(c1ccc(F)cc1F)C(F)(F)c1ccc(OCC(F)(F)F)cn1 (stereo not given),0.06,72,Efficacy (Candida albicans [2]): 81%
OC(Cn1cnnn1)(c1ccc(F)cc1F)C(F)(F)c1ccc(-c2ccc(C(F)(F)F)cc2)cn1 (stereo not given),≤ 0.016,> 60,Efficacy (Candida albicans [3]): 94%
O[C@@](Cn1cnnn1)(c1ccc(F)cc1F)C(F)(F)c1ccc(-c2ccc(Cl)cc2)cn1,≤ 0.001,36,MIC50 (Trichophyton rubrum): 0.004 µg/mL; Selectivity Index [4]: 9000
C[C@@H](c1ncncc1F)[C@](O)(Cn1ccnc1)c1ccc(F)cc1F,0.5,0.8,–
O[C@@](Cn1cnnn1)(c1ccc(F)cc1F)C(F)(F)c1ccc(Cl)cn1,0.25,74,Efficacy (Candida albicans [2]): 100%
C[C@@H](c1ncncc1F)[C@](O)(Cn1cncn1)c1ccc(F)cc1F [VORICONAZOLE],0.06,–,–
O[C@@](Cn1cnnn1)(c1ccc(F)cc1F)C(F)(F)c1ccc(-c2ccc(OC(F)(F)F)cc2)cn1,≤ 0.001,79,MIC50 (Trichophyton rubrum): ≤ 0.001 µg/mL; Selectivity Index [4]: >79000
C[C@@H](c1ncncc1F)[C@](O)(Cn1ccnn1)c1ccc(F)cc1F,> 16,8,–
OC(Cn1cnnn1)(c1ccc(F)cc1F)C(F)(F)c1ccccn1 (stereo not given),0.25,136,Efficacy (Candida albicans [2]): 98%
N#Cc1ccc(-c2ccc(C(F)(F)C(O)(Cn3cnnn3)c3ccc(F)cc3F)nc2)cc1 (stereo not given),≤ 0.016,16,Efficacy (Candida albicans [2]): 100%
C[C@@H](c1ncncc1F)[C@](O)(Cn1cnnn1)c1ccc(F)cc1F,1,32,–
C[C@@H](c1ncncc1F)[C@](O)(Cn1cnnc1)c1ccc(F)cc1F,> 16,51,–
O[C@@](Cn1cnnn1)(c1ccc(F)cc1F)C(F)(F)c1ccc(-c2ccc(OCC(F)(F)F)cc2)cn1 [OTESECONAZOLE],≤ 0.001,65,IC50 (Cytochrome P450 2C9): 99 µM; IC50 (Cytochrome P450 2C19): 72 µM; Activity (Candida albicans [5]): 99%; Selectivity ratio [6]: > 2200; half-life [7]: > 24 h; MIC50 (Trichophyton rubrum): ≤ 0.001 µg/mL; Selectivity Index [4]: >65000; Activity [8]: 86%; Kd [9]: ≤ 0.039 µM; remaining at 2 h [10]: > 99%
CCC(C)n1ncn(-c2ccc(N3CCN(c4ccc(OCC5COC(Cn6cncn6)(c6ccc(Cl)cc6Cl)O5)cc4)CC3)cc2)c1=O (stereo not given) [ITRACONAZOLE],0.016,–,MIC50 (Trichophyton rubrum): 0.062 µg/mL
OC(Cn1cnnn1)(c1ccc(F)cc1F)C(F)(F)c1ccc(-c2ccc(F)cc2)cn1 (stereo not given),0.016,–,Efficacy (Candida albicans [11]): 99%
O[C@@](Cn1cnnn1)(c1ccc(F)cc1F)C(F)(F)c1ccc(-c2ccc(C(F)(F)F)cc2)cn1,≤ 0.001,54,MIC50 (Trichophyton rubrum): 0.002 µg/mL; Selectivity Index [4]: 27000
C[C@@H](c1ncncc1F)[C@](O)(Cn1ncnn1)c1ccc(F)cc1F,8,46,–
OC(Cn1cncn1)(Cn1cncn1)c1ccc(F)cc1F [FLUCONAZOLE],–,–,Efficacy (Candida albicans [11]): 99%
